Active and inactive are the calls of the source. The calls are words filed in the database; no cut-off is given here.
Columns and labels:
[1] = Antioxidant activity assessed as trolox equivalent of AAPH-induced peroxyl radical scavenging activity at 1.3 to 13 uM up to 140 mins by ORAC-FL assay; type: functional
Procedure, shortened: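 ORAC: fluorescein (7.5 nM) decay (ex 485/em 512 nm) followed 140 min at 37 °C. Peroxyl radicals came from 30 mM AAPH in 75 mM phosphate pH 7.4 with 100 µM DTPA, compounds at 1.3-13 µM. Curves normalised to initial fluorescence, and net AUC versus concentration compared with Trolox standard (1.5-24 µM). Three independent determinations, mean ± SD.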

Mus musculus [2] = species on record: Mus musculus; assay: Antiinflammatory activity in mouse […] cells assessed as reduction in INF-gamma/LPS-induced IL-1beta expression at 5 uM preincubated for 1 hr followed by INF-gamma/LPS addition for 4 hrs by Western blot analysis; type: functional, cell-based
Procedure, shortened: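 Confluent J774 monolayers preincubated 1 h with compound at 5 µM, then stimulated 4 h at 37 °C, 5% CO₂ with IFN-γ 400 U/mL plus Salmonella enterica LPS 8 µg/mL. Whole-cell lysates resolved by 15% SDS-PAGE and immunoblotted with rabbit anti-IL-1β and Alexa Fluor 680 secondary. Bands quantified by densitometry, with loading checked on paired colloidal-blue gels. Three independent experiments, one-way ANOVA.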

Plasma [3] = assay: Inhibition of AAPH-induced oxidation of human plasma derived LDL assessed as time of delay for initiation of propagation phase by measuring rate of oxygen consumption at 20 uM added before AAPH addition by high-resolution oxygen electrode
Plasma [4] = assay: Inhibition of AAPH-induced oxidation of human plasma derived LDL assessed as reversal of rate of oxygen consumption at 20 uM added after beginning of propagation phase by high-resolution oxygen electrode
[5] = Cytotoxicity in mouse […] cells assessed as change in cell survival at 0.3 to 5 uM after 2 to 24 hrs by MTT assay; type: cell-based
Procedure, shortened: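 Confluent J774 cells exposed to compounds in DMEM at 37 °C, 5% CO₂ for 2 h and for 24 h. MTT (0.1 mg/mL in DPBS) then added for 3 h at 37 °C. Formazan dissolved in DMSO/glycine buffer pH 10.5 and absorbance read at 560 nm, with vehicle as reference.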

Mus musculus [6] = species on record: Mus musculus; assay: Antiatherogenic activity in mouse […] cells assessed as foam cell formation by measuring ox-LDL internalization at 2.5 to 5 uM preincubated for 1 hr followed by ox-LDL Dil addition for 4 hrs by Hoechst 3342-staining based fluorescence assay; type: functional
Procedure, shortened: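 J774 murine macrophages in DMEM with 10% FBS at 80% confluence (~2×10⁵ cells/well) preincubated 1 h with compound (0.3-5 µM range in plate-reader format). DiI-labelled Cu²⁺-oxidised LDL (10 µg/mL) then added for 4 h at 37 °C, 5% CO₂. Cells washed, nuclei stained with Hoechst 3342 (10 µg/mL, 10 min). Read-out is DiI (549/565 nm) to Hoechst (352/461 nm) fluorescence ratio.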

| SMILES | Activity [1] | further results |
| --- | --- | --- |
| CSc1ccc(CC[N+](=O)[O-])cc1 | 2.8 equiv | – |
| COc1ccc(/C=C(/C)[N+](=O)[O-])cc1 | 0.46 equiv | – |
| C/C(=C/c1ccccc1)[N+](=O)[O-] | 0.37 equiv | – |
| C/C(=C/c1cccs1)[N+](=O)[O-] | 0.54 equiv | – |
| O=[N+]([O-])/C=C\c1ccc2c(c1)OCO2 | 0.72 equiv | – |
| CC(=O)Nc1ccc(/C=C\[N+](=O)[O-])cc1 | 0.63 equiv | – |
| CC(Cc1ccc(N(C)C)cc1)[N+](=O)[O-] (stereo unspecified) | 10 equiv | Activity (Mus musculus [2]): Active; Time (Plasma [3]): 30 min; inhibition (Plasma [4]): Active |
| COc1ccc(/C=C\[N+](=O)[O-])cc1 | 0.46 equiv | – |
| C/C(=C/c1ccc2c(c1)OCO2)[N+](=O)[O-] | 1.6 equiv | – |
| O=[N+]([O-])/C=C\c1cccs1 | 0.43 equiv | – |
| CC(=O)Nc1ccc(CC[N+](=O)[O-])cc1 | 0.26 equiv | – |
| C/C(=C/c1ccc(N(C)C)cc1)[N+](=O)[O-] | 5.4 equiv | Activity (Mus musculus [2]): Active; Activity [5]: Non-Toxic; Time (Plasma [3]): 20 min; Activity (Mus musculus [6]): inactive; inhibition (Plasma [4]): inactive |
| O=[N+]([O-])/C=C\c1ccc(Cl)cc1 | 0.44 equiv | – |
| C/C(=C/c1ccc(Br)cc1)[N+](=O)[O-] | 0.45 equiv | – |
| CN(C)c1ccc(CC[N+](=O)[O-])cc1 | 13 equiv | Activity (Mus musculus [2]): Active; Time (Plasma [3]): >40 min; inhibition (Plasma [4]): Active |
| CSc1ccc(/C=C\[N+](=O)[O-])cc1 | 3.5 equiv | – |
| C/C(=C/c1ccc(Cl)cc1)[N+](=O)[O-] | 0.39 equiv | – |
| CN(C)c1ccc(/C=C\[N+](=O)[O-])cc1 | 4.2 equiv | Activity (Mus musculus [2]): Active; Activity [5]: Non-Toxic; Time (Plasma [3]): 20 min; Activity (Mus musculus [6]): inactive; inhibition (Plasma [4]): inactive |
| O=[N+]([O-])/C=C\c1ccccc1 | 0.29 equiv | – |
| O=[N+]([O-])/C=C\c1ccc(Br)cc1 | 0.44 equiv | – |
